For data set [1], the target named is Substance-P receptor (Rattus norvegicus) (UniProt P14600). Put plainly: Displacement of [3H]substance P from rat NK1 receptor expressed in CHO cells. Type of data set: cell-based. (In a radioligand displacement assay an active substance lowers the binding of a labelled ligand.)
For data set [2], the target named is Substance-P receptor (Homo sapiens, UniProt P25103). Put plainly: Displacement of [3H]substance P from human NK1 receptor expressed in CHO cells. Type of data set: cell-based.
Data set [3] addresses Substance-P receptor (Cavia porcellus) (UniProt P30547). Put plainly: Antagonist activity at NK1 receptor in Hartley guinea pig isolated ileum assessed as inhibition of substance P-induced muscle contraction. The data set is classed as functional, tissue-based. In a few lines: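 Guinea pig ileum LMMP preparation in 1 µM naloxone. Full substance P concentration–response curves run with and without test compound; maximal substance P peak taken as 100%. Ke is the antagonist concentration that halves substance P activity, from at least four tissues.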

Data set [4] has as its target Substance-P receptor (Rattus norvegicus) (UniProt P14600). Put plainly: Displacement of [3H]substance P from rat NK1 receptor expressed in CHO cells at 1 uM. The data set is classed as cell-based.
A short description of data set [5]: Lipophilicity, log D at pH 7.4. The settings on record: buffer. The data set is classed as physicochemical. In a few lines: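 2 mg peptide in 500 µL 0.05 M HEPES/0.1 M NaCl, pH 7.4, shaken with 500 µL 1-octanol for 12 h at rt. Phases separated by centrifugation and each phase analysed by HPLC at 230 nm.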

Chain of Substance-P receptor (P25103 whole entry): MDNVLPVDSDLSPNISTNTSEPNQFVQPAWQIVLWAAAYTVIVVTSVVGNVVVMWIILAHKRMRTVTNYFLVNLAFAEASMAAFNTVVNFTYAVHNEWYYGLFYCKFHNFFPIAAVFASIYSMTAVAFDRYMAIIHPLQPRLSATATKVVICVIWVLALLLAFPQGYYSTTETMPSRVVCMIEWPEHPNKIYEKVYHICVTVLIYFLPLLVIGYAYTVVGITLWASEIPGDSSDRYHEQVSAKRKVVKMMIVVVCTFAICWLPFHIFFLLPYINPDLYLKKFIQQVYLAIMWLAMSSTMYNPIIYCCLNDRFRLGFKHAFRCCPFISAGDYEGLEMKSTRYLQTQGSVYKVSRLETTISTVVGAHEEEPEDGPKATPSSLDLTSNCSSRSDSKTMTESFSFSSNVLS
Chain of Substance-P receptor (Rattus norvegicus) (P14600 whole entry): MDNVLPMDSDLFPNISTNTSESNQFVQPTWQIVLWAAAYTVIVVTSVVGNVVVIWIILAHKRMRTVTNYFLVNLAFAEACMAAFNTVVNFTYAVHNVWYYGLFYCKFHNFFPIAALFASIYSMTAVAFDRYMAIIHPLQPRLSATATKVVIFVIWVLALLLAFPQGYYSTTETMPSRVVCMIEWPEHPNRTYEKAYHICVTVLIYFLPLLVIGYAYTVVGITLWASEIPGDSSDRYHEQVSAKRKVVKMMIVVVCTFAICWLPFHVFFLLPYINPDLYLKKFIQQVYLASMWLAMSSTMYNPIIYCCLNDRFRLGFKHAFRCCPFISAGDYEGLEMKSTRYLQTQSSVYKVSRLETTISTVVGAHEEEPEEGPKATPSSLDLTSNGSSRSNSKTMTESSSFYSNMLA
Chain of Substance-P receptor (Cavia porcellus) (P30547 whole entry): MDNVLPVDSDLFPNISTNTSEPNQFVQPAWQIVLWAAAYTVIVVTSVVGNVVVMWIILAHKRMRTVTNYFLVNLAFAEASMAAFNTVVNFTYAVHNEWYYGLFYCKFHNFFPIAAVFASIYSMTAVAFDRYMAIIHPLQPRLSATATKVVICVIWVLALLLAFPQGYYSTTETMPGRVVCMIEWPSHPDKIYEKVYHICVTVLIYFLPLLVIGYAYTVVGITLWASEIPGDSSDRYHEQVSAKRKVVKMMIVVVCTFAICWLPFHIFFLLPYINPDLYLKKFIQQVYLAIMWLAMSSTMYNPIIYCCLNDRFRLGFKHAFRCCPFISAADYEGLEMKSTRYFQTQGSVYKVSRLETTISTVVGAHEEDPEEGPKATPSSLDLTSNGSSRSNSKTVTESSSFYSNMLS

For the molecule `CC(C)C[C@H](NC(=O)[C@@H]1CCCN1C(=O)[C@H](Cc1ccccc1)NC(=O)CNC(=O)[C@@H](C)NC(=O)[C@@H](N)Cc1ccc(O)cc1)C(=O)N[C@@H](Cc1c[nH]c2ccccc12)C(=O)NCc1cc(C(F)(F)F)cc(C(F)(F)F)c1`, the logIC50 is -7 in data set [1] and -8.9 in data set [2].

Consider `CC(C)C[C@H](NC(=O)[C@@H]1CCCN1C(=O)[C@H](Cc1ccccc1)NC(=O)CNC(=O)[C@@H](C)NC(=O)[C@@H](N)Cc1ccc(O)cc1)C(=O)N[C@@H](Cc1c[nH]c2ccccc12)C(=O)N(C)Cc1cc(C(F)(F)F)cc(C(F)(F)F)c1`, for which the logIC50 in data set [1] was -7.7; in data set [2], -8.5.

For the molecule `CC(C)C[C@H](NC(=O)[C@@H]1CCCN1C(=O)[C@H](Cc1ccccc1)NC(=O)CNC(=O)[C@@H](C)NC(=O)[C@@H](N)Cc1ccc(O)cc1)C(=O)N[C@@H](Cc1c[nH]c2ccccc12)C(=O)OCc1cc(C(F)(F)F)cc(C(F)(F)F)c1`, in data set [1], the logIC50 was -8.3. For the same molecule, in data set [2], the Ki (as a rule, the equilibrium dissociation constant of an inhibitor or competing ligand from its target) worked out at 0.046 nM and the logIC50 is -10. The Ke in data set [3] came to 3.6 nM.

Regarding `CC(C)C[C@H](NC(=O)[C@@H]1CCCN1C(=O)[C@H](Cc1ccccc1)NC(=O)CNC(=O)[C@@H](C)NC(=O)[C@@H](N)Cc1ccc(O)cc1)C(=O)N[C@@H](Cc1c[nH]c2ccccc12)C(=O)NCc1ccccc1`, the logIC50 in data set [2] is -7.5. In addition, the Ke in data set [3] amounted to 26 nM. For the same molecule, the inhibition (usually the change of the read-out against control, counted positive when it falls) in data set [4] was 30%. The logD (commonly the decadic logarithm of the distribution of all forms, ionised or not, between an organic phase and buffer at a given pH) in data set [5] turned out to be 3.3.

For `CC(C)C[C@H](NC(=O)[C@@H]1CCCN1C(=O)[C@H](Cc1ccccc1)NC(=O)CNC(=O)[C@@H](C)NC(=O)[C@@H](N)Cc1ccc(O)cc1)C(=O)N[C@@H](Cc1c[nH]c2ccccc12)C(=O)OCc1ccccc1`, the logIC50 in data set [1] is -6.1; in data set [2] it was -6.7. The molecule further yielded a logD in data set [5] of 3.8.

`CC(C)C[C@H](NC(=O)[C@@H]1CCCN1C(=O)[C@H](Cc1ccccc1)NC(=O)CNC(=O)[C@@H](C)NC(=O)[C@@H](N)Cc1ccc(O)cc1)C(=O)N[C@@H](Cc1c[nH]c2ccccc12)C(=O)N(C)Cc1ccccc1`: in data set [2], the logIC50 was -8.5. Also, in data set [4], the inhibition came to 33%. The molecule also had a logD in data set [5] of 3.5.

These data come from ChEMBL document CHEMBL1143135, “A structure-activity relationship study and combinatorial synthetic approach of C-terminal modified bifunctional peptides that are delta/mu opioid receptor agonists and neurokinin 1 receptor antagonists” (J Med Chem, 2008).
